The results in this text go back to ChEMBL document CHEMBL3421533, “The Discovery of Orally Bioavailable Tyrosine Threonine Kinase (TTK) Inhibitors: 3-(4-(heterocyclyl)phenyl)-1H-indazole-5-carboxamides as Anticancer Agents” (J Med Chem, 2015).

Where only a bound is given, the exact number is not on record here.

As a reminder, the EC50 is the concentration giving half of the maximal effect. Low values mean a more potent agent, high ones a less potent agent. Usually GI50 stands for the concentration that inhibits growth by half. As usually defined, the IC50 is the concentration that inhibits the measured activity by half. A word on the bioavailability: it is the share of a dose that reaches the circulation, judged against a reference dose that is usually intravenous. A low value points to poor availability. One may read the half-life as the time in which the quantity being followed falls by half. Low readings indicate rapid decline, high ones slow decline.

Data set [1] addresses T1, Dual specificity protein kinase TTK (Homo sapiens, UniProt P33981).
T1 sequence (P33981 whole entry): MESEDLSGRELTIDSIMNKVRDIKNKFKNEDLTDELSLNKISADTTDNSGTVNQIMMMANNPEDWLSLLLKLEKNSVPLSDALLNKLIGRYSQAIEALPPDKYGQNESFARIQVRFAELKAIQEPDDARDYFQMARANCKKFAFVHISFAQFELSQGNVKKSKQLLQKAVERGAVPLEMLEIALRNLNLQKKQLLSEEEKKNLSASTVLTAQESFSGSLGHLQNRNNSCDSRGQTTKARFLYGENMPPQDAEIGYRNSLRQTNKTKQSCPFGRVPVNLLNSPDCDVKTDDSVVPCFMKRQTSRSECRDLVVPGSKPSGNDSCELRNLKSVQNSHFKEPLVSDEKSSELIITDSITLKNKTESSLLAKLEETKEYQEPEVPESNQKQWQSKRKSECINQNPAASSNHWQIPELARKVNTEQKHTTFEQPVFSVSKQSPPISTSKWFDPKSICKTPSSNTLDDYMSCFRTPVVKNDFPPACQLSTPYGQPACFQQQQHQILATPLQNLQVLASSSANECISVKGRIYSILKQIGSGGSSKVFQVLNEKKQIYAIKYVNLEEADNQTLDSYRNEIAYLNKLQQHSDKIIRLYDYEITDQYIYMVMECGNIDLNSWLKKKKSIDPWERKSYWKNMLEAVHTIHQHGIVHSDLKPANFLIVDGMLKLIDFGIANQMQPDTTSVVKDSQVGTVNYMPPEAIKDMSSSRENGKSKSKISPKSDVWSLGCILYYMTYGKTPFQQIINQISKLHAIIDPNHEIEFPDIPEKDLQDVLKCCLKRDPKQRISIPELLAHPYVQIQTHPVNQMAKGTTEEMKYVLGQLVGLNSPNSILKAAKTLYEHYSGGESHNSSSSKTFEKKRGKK
Kind of data set: Inhibition of TTK (unknown origin) transfected in human HCT116 cells after 4 hrs by near infrared imager analysis. It counts as cell-based, HCT-116. The method, boiled down: (§1)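 HCT116 cells transfected with wild-type TTK were arrested with nocodazole (200 ng/mL, 17 h). They were pretreated with MG132 (15 μM, 30 min), then exposed to compound or DMSO for 4 h. Blots were probed for phospho-TTK (Thr12/Ser15), phospho-Aurora A (Thr288)/B (Thr232), TTK and GAPDH. Bands were quantified by near-infrared imaging, and EC50 was fitted.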

The test system of another data set is HCT-116. Kind of data set: Induction of chromosome segregation defect in human HCT116 cells assessed as anaphase and telophase cells with lagging chromosomes at 100 nM incubated for 6 hrs post double thymidine block by DAPI staining-based immunofluorescence microscopic analysis (reference value: 19 +/- 2%). In kind it is functional.
For a further data set, the system named is A2780. Kind of data set: Cytotoxicity against human A2780 cells after 5 days by sulforhodamine B assay. As to conditions: A2780, 120 h. In kind it is functional. The method, boiled down: (§2)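 Cancer lines were seeded at 800–6000 cells per well according to growth rate, 24 h before compound overlay. After culture, cells were fixed in situ and stained with sulforhodamine B. GI50 values were derived by curve fitting.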
(In general: The SRB assay estimates cell density from bound dye.)

Data set [2] is described as follows: Toxicity in po dosed athymic CD1 nude mouse assessed as body weight loss in excess 20% and deemed moribund administered as qd for 21 days measured 3 times per week during compound dosing. It counts as organism-based. As to conditions: in vivo.
In data set [3] the target is Serine/threonine-protein kinase PLK4 (Homo sapiens, UniProt O00444). Kind of data set: Inhibition of PLK4 (unknown origin) by indirect ELISA detection system.
Data set [4] in a line: Cytotoxicity against human TOV21G cells after 5 days by sulforhodamine B assay. It counts as functional. The conditions noted are these: 120 h. The essentials: as §2
The test system of a further data set is COLO 205. Kind of data set: Cytotoxicity against human COLO205 cells after 5 days by sulforhodamine B assay. In kind it is functional. The conditions noted are these: COLO 205, 120 h. The method, boiled down:
as §2

Data set [5] is described as follows: Oral bioavailability in Sprague-Dawley rat at 5 mg/kg by LC-MS/MS analysis. In kind it is ADME, organism-based. As to conditions: in vivo.
Data set [6] concerns the target Muscle, skeletal receptor tyrosine-protein kinase (Homo sapiens, UniProt O15146). Kind of data set: Inhibition of human MuSK by millipore radiometric assay. The essentials:
(§3)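 Radiometric profiling against a 278-kinase panel was done with ATP at Km. Half-maximal inhibitory concentrations were then determined for the kinases most inhibited.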

The target of data set [7] is T1, Dual specificity protein kinase TTK. Kind of data set: Inhibition of amino terminal GST-fused full length human TTK using His6-SUMO-TTK-N as substrate preincubated for 15 mins prior to ATP addition by indirect ELISA detection system.
For another data set, the system named is MDA-MB-231. Kind of data set: Cytotoxicity against human MDA-MB-231 cells after 5 days by sulforhodamine B assay. It counts as functional. As to conditions: MDA-MB-231, 120 h. The method, boiled down:
as §2

Data set [8] in a line: Half life in rat liver microsomes at 1 uM by LC-MS analysis. In kind it is ADME. The conditions noted are these: liver microsomes. (In general: Microsomes from liver hold many membrane-bound enzymes, among them those of drug oxidation.)
A further data set has as its target T2, Aurora kinase A (Homo sapiens, UniProt O14965).
T2 sequence (O14965 whole entry): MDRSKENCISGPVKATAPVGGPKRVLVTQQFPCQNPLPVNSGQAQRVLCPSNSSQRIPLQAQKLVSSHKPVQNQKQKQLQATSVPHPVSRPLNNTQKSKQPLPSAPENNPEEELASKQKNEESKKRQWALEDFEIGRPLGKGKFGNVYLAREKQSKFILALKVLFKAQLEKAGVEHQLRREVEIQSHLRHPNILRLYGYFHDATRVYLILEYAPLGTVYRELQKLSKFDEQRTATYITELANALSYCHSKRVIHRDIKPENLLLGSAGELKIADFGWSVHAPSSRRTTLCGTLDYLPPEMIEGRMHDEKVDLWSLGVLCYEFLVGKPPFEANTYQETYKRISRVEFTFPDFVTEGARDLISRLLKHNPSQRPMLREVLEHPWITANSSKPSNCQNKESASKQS
Kind of data set: Inhibition of AURKA (unknown origin) transfected in human HCT116 cells after 4 hrs by near infrared imager analysis. In kind it is cell-based, HCT-116. The essentials:
as §1

Data set [9] has as its target Proto-oncogene tyrosine-protein kinase receptor Ret (Homo sapiens, UniProt P07949). Kind of data set: Inhibition of human Ret by millipore radiometric assay. The method, boiled down:
as §3

A short description of data set [10]: Cytotoxicity against human OV90 cells after 5 days by sulforhodamine B assay. In kind it is functional. The conditions noted are these: OV-90, 120 h. The method, boiled down:
as §2

The target in data set [11] is Aurora kinase B/Inner centromere protein (Homo sapiens, UniProt Q96GD4). Kind of data set: Inhibition of AURKB/INCENP (unknown origin) preincubated for 15 mins prior to ATP addition by FRET-based homogenous assay. It counts as protein-complex assay. The essentials:
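The enzyme was AURKB/INCENP in a FRET-based homogeneous assay run to kit specifications, with ATP at 128 μM. […] Each IC50 came from a single determination, reported with its standard fitting error.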

In another data set the test system is SW48. Kind of data set: Antitumor activity against human SW48 cells xenografted in CD-1 nude mouse assessed as tumor growth inhibition at 30 mg/kg, po qd administered for 21 days measured 3 times per week during compound dosing relative to vehicle-treated control. It counts as functional. As to conditions: SW48, 504 h, read-out: TGI. The essentials:
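Randomization into groups (n = 7) at 80–120 mm³ mean tumor volume. Compound was given orally once daily for 21 days in 10% NMP/40% PEG400/50% DI water, top dose 30 mg/kg. Tumor volume (x²y/2) was taken three times weekly, and TGI was calculated against vehicle.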

The nature of data set [12]: Plasma protein binding in rat. It counts as ADME, cell-free. As to conditions: read-out: PPB (converted).

Muscle, skeletal receptor tyrosine-protein kinase, sequence (O15146 whole entry): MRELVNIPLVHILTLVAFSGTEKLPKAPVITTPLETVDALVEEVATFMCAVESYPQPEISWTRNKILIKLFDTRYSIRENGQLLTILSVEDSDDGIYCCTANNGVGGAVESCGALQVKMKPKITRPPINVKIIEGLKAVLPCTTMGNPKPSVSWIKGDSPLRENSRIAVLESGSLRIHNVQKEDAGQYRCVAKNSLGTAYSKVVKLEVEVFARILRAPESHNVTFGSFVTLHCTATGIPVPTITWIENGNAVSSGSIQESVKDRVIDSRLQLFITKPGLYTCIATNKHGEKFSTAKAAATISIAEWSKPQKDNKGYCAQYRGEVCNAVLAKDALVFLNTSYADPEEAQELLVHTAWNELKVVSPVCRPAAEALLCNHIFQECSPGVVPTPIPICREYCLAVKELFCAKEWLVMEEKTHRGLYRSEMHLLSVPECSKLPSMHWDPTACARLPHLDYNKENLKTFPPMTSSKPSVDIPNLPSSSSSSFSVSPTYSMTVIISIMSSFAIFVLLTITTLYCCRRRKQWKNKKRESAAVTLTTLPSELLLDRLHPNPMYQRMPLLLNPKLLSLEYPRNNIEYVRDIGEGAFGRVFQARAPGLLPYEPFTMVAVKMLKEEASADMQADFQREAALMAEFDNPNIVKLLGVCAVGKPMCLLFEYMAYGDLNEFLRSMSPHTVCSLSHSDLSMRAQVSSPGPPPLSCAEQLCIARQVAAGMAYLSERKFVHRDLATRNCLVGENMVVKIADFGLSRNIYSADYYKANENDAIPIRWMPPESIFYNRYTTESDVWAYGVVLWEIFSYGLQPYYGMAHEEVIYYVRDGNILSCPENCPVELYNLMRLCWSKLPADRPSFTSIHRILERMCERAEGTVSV
Serine/threonine-protein kinase PLK4, sequence (O00444 whole entry): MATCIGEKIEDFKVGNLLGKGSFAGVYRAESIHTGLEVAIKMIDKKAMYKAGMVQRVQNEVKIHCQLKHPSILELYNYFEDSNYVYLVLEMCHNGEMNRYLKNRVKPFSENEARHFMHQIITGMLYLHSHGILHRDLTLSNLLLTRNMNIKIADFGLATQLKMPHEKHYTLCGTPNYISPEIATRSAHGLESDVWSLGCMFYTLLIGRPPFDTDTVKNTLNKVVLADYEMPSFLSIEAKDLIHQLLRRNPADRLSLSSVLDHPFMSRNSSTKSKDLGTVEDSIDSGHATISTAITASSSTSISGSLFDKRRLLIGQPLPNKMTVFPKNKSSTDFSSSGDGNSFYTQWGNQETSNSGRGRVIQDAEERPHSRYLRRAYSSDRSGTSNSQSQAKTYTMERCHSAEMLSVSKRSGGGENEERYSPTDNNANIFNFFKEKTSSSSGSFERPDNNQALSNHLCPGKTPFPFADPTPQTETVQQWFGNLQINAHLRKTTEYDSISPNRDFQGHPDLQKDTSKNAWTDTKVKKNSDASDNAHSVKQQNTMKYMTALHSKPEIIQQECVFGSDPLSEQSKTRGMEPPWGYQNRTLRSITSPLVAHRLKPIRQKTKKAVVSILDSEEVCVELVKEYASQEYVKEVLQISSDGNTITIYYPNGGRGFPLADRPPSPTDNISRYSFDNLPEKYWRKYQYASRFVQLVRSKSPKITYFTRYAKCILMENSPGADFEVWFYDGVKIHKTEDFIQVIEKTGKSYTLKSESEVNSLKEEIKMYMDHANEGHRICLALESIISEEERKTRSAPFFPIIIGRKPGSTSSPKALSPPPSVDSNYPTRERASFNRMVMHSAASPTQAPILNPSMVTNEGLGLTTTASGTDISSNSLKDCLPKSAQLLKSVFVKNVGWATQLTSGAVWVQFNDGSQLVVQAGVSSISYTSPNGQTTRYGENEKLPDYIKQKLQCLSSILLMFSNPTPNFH
Aurora kinase B/Inner centromere protein, sequence (Q96GD4 whole entry): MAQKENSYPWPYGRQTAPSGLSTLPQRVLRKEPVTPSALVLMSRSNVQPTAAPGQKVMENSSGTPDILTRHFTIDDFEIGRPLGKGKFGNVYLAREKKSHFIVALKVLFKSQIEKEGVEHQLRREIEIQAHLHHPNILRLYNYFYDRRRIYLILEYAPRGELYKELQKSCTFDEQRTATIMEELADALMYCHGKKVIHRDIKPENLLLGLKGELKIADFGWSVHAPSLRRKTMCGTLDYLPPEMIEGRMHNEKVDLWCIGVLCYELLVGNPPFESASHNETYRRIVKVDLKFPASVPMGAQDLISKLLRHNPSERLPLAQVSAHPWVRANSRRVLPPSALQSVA
Aurora kinase B/Inner centromere protein, sequence (Q9NQS7 whole entry, further chain): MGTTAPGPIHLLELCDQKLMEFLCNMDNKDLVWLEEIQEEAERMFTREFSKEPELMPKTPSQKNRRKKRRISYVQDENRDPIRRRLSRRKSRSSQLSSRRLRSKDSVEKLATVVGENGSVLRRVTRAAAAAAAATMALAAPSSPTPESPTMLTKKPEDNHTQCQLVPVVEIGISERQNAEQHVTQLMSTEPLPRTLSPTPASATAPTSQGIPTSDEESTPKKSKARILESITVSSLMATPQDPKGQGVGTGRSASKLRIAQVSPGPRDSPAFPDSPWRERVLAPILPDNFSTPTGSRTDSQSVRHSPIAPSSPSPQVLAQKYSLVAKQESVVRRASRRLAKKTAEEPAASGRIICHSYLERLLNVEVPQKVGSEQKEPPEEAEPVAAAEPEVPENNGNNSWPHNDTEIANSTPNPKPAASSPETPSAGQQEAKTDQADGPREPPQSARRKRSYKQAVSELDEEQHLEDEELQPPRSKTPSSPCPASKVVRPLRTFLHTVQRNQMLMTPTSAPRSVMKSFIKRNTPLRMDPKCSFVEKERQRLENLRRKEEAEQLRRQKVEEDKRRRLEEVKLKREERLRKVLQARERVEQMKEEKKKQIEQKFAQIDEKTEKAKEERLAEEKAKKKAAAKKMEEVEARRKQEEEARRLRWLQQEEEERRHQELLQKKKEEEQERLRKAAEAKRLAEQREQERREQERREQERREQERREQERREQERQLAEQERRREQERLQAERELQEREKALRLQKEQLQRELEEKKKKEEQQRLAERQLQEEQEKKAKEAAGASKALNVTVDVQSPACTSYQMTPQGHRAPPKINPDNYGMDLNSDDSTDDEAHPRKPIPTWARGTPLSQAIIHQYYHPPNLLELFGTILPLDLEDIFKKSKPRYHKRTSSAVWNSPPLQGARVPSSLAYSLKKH
Proto-oncogene tyrosine-protein kinase receptor Ret, sequence (P07949 whole entry): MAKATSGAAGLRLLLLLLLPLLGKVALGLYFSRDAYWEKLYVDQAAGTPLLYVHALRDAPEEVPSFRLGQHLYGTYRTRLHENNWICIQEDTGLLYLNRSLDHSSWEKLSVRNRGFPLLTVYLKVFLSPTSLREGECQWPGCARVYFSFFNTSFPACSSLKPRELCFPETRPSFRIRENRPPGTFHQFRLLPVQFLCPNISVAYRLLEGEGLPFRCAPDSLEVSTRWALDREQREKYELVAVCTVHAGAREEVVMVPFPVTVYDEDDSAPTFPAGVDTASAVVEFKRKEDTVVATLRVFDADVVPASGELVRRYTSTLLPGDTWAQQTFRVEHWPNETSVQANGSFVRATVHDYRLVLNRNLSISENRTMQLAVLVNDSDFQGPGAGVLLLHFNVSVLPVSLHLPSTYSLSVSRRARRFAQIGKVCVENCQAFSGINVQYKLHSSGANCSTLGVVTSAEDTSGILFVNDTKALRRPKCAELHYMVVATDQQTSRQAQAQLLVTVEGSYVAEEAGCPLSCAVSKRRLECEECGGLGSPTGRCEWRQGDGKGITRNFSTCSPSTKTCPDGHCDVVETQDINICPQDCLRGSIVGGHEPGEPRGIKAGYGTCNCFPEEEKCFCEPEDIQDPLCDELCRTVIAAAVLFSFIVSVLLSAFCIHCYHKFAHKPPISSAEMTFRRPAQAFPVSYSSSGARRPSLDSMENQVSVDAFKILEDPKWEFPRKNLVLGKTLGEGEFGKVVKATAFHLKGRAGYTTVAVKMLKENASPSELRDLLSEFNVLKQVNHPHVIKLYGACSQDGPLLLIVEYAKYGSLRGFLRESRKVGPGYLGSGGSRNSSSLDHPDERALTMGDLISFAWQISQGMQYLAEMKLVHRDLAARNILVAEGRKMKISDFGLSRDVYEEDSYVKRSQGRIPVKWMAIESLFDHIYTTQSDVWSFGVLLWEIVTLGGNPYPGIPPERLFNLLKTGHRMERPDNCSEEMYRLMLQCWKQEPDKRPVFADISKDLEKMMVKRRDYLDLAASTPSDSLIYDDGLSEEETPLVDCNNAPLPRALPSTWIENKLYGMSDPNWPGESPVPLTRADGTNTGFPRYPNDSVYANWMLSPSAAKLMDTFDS

In the case of `O=C(N[C@@H](c1ccccn1)C1CC1)c1ccc2[nH]nc(-c3ccc(N4[C@H]5CC[C@H]4CC(O)C5)cc3)c2c1` (stereo in doubt; 75), the half-maximal effective concentration (EC50) in [1] is 14 nM; at Aurora kinase A, > 6000 nM. Moreover, the Activity in the data set on HCT-116 is given as 61%. Also, the GI50 was determined as 20 nM with A2780; 16 nM in data set [4]; 60 nM with COLO 205; 70 nM with MDA-MB-231; 30 nM in [10]. The MTD at 504 h in [2] is 35 mg/kg. The half-inhibitory concentration (IC50) in data set [3] came to 130 nM; in [6], 690 nM; in data set [7] it was 3.1 nM; in data set [9], 2800 nM; in data set [11] it was 1300 nM. For the same compound, the bioavailability in data set [5] stood at 44%. Also, the half-life at 1 µM in data set [8] was > 1 h. For the same compound, in the data set on SW48, the inhibition in vivo at 30 mg/kg was determined as 66%. In data set [12], the fraction unbound was 0.069.
